This is a sample that favours compounds with a hit; in the whole collection about 6.7% have one here.
Beta apoptosis – inhibitors of cytokine-induced beta cell apoptosis, primary screen, luminescence; INS-1E cytokine-induced death, ATP luminescence, 48 h; percent of positive-control rescue, neutral wells zero; protection from apoptosis, % (concentration not given with the values); 300,000 compounds, 0.8% hits; AID 435005, 2010;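 active means Every replicate reaches about 75%, or at least half do and their mean reaches it too, limit read from the data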;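 further: 0% = cytokine-treated negative control wells and 100% = positive control rescue; higher means more ATP so stronger rescue from cytokine killing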
CHOP inhibitor – inhibitors of CHOP promoter induction, primary screen, cell-based, unfolded protein response, luciferase reporter | CHO-K1 CHOP-promoter luciferase, tunicamycin-induced, 15-18 h | inhibition, % at 10 µM | 220,000 compounds, 3.8% hits | AID 2732, 2010;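 active means compounds that reduced the stress-induced luciferase reporter signal by more than about 70% of percent inhibition, limit read from the data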;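 further: 0% = tunicamycin plus vehicle and 100% = wells without tunicamycin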
T cruzi inh – inhibitors of intracellular T. cruzi growth, primary screen, luminescence, NIH3T3 host cells | T. cruzi beta-gal in NIH3T3, 90 h | inhibition, % (test concentration not listed) | 300,000 compounds, 1.4% hits | AID 1885, 2009;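 active means mean inhibition across valid replicates above about 55%, limit read from the data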;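 further: signal also drops with host cell toxicity which is not excluded here; 0% = plate median of DMSO wells and 100% = zero luminescence signal; higher percent means less beta-gal luminescence so fewer parasites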
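System: NIH/3T3 fibroblasts plus reporter T. cruzi. Medium: DMEM plus 2% FBS. Probe or stimulus: 5000 reporter trypomastigotes per well. Compound: single 50 nL compound addition per well in DMSO. Incubation: co-culture of at least 90 h after 3 h attachment. Detection: GalScreen β-gal luminescence, detergent lysis, 60 min. Evaluation: parasite load inhibition, %.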
PREPL inhibitor – PREPL enzyme inhibitors, primary screen, biochemical, fluorescence polarization | Prolyl endopeptidase-like (Homo sapiens), Q4J6C6 | recombinant PREPL, fluorescence polarization activity-based probe | inhibition, % at 5.96 µM | 320,000 compounds, 0.68% hits | AID 2751, 2010;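 further: 0% = enzyme with DMSO and 100% = wells lacking enzyme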
Target sequence (Q4J6C6 whole entry, looked up): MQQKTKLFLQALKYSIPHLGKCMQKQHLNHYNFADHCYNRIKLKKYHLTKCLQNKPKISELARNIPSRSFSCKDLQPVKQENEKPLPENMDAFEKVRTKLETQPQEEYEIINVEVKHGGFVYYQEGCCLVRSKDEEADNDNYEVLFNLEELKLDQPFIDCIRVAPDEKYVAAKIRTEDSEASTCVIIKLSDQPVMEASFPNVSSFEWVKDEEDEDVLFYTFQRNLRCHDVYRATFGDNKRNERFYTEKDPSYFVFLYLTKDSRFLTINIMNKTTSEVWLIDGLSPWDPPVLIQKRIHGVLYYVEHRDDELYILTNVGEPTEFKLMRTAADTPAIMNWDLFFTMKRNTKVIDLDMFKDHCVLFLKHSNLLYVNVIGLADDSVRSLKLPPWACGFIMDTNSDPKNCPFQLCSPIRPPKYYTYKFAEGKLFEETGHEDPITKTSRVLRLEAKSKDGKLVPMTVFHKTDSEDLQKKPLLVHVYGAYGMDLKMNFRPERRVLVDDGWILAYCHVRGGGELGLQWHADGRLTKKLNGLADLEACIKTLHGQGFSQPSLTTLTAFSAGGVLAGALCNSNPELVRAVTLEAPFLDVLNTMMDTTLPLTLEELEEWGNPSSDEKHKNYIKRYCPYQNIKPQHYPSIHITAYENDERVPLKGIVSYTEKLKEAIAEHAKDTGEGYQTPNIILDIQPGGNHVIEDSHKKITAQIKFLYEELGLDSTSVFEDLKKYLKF
CSC inhib – cancer stem cell viability inhibitors, primary screen, luminescence; cancer stem cell-like cells viability; inhibition, % at 7.5 µM; 300,000 compounds, 1.1% hits; in the data active means inhibition above about 75%; tested in HMLE shEcad cells
GRIN3A LBD mod – binders of NR3A ligand-binding domain, primary screen, biophysical, differential scanning fluorimetry, uHTS. Glutamate receptor ionotropic, NMDA 3A (GRIN3A) ligand-binding domain. NR3A LBD differential scanning fluorimetry, Tm shift; 0% = protein alone, 100% = glycine-bound protein. Tm shift relative to glycine control, % at 25 µM. 340,000 compounds, 2.5% hits;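 active means melting temperature shift of at least 10% of the positive control shift, at one fixed dose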
PREPL inh cf – human PREPL enzyme inhibitors, confirmation, biochemical, fluorescence polarization; shares compounds with PREPL inhibitor; recombinant PREPL, fluorescence polarization activity probe; inhibition, % at 5.96 µM; 2,000 compounds, 67% hits;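 further: 0% = protein with DMSO and 100% = wells lacking protein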
Starred values were filed as active, the others as inactive; · = no result given. Unless noted, no stated cut-off is given here; in the data, active means inhibition above about 43%; inactive means the rest.

SMILES | Beta apoptosis | CHOP inhibitor | T cruzi inh | PREPL inhibitor | CSC inhib | GRIN3A LBD mod | PREPL inh cf
N#C/C(=C\c1cccnc1)c1nc2ccccc2[nH]1 | 5.2 | -57.0 | 10.4 | 56.1* | 28.1 | -3.7 | 12.6
COc1cc(/C=C2\C(=N)N3N=C(S(C)(=O)=O)SC3=NC2=O)ccc1OC(=O)c1ccco1 | -5.8 | · | 4.7 | 61.1* | -14.8 | 1.0 | 85.0*
Nc1c(C(=O)NCc2ccco2)c2nc3ccccc3nc2n1CCc1ccc(F)cc1 | -0.1 | 58.9 | -1.9 | 52.7* | 29.9 | 4.8 | 42.4
O=C(COC(=O)CNC(=O)c1ccccc1)Nc1ccc(Cl)cn1 | -2.5 | · | · | 45.3* | 7.8 | -1.0 | 1.8
CCOC(=O)C1(C(=O)OCC)NC(=O)CC1C(C)C (centres undefined) | · | · | · | · | · | 1.1 | ·
O=C(O)/C=C/C(=O)Nc1ccc(-c2ccccc2)cc1 | -2.2 | 0.1 | 1.2 | -5.1 | · | 0.6 | ·
Oc1c(CN2CCCCC2)cc(COCc2ccccc2)c2cccnc12 | 39.5 | · | 71.8* | 55.6* | 0.0 | -1.4 | 83.9*
c1ccc(COc2ccc(-c3sc(Nc4ccccc4)n[n+]3-c3ccccc3)cc2)cc1 | 64.9 | · | 32.3 | 40.8 | 17.9 | · | ·
COc1ccc(S(=O)(=O)Nc2ccc(C)cc2)cc1N(C)S(=O)(=O)c1ccc(Cl)cc1 | 28.4 | 23.9 | 24.8 | 6.5 | 1.4 | 0.2 | ·
COc1cc(/C=C2\C(=N)N3N=C(S(C)(=O)=O)SC3=NC2=O)ccc1OCCOc1ccccc1C | 8.8 | · | -5.1 | 21.2 | 22.4 | 7.4 | ·
C[C@H]1CN([C@@H](C)CO)C(=O)Cc2cc(NC(=O)CCN3CCOCC3)ccc2O[C@@H]1CN(C)Cc1ccc(Oc2ccccc2)cc1 | -4.4 | · | · | 52.7* | 4.7 | -5.8 | 54.2*
CC(C)(C)c1nc(SCC(=O)NNC(=O)c2ccccc2)c2ccccc2n1 | -4.2 | · | 15.9 | -3.0 | -2.8 | -0.5 | ·
CC(C)CN(CCNC(=O)CN1N=C(c2ccc(Cl)cc2)CCC1=O)CC(C)C | -2.0 | · | -16.1 | 49.4* | -8.9 | -0.3 | 41.6
CC(C)(C)c1ccc(C(=O)NCCCNC(=O)c2ccco2)cc1 | 2.9 | · | 1.3 | 1.0 | · | 1.3 | ·
O=C(C1=C[C@@H](c2ccc(C(F)(F)F)cc2)C[C@@H](OCc2ccc(CO)cc2)O1)N1CCN(Cc2ccccc2)CC1 | 6.5 | -12.2 | 42.2 | 52.5* | 5.5 | -10.2 | 56.9*
COc1ccccc1N(C)S(=O)(=O)c1ccc(C(=O)OCC(=O)N(C)c2ccccc2)cc1 | 1.0 | 23.8 | -3.9 | 3.7 | -0.3 | -0.9 | ·
Cc1ccccc1OCCCC(=O)Nc1ccc(N2CCOCC2)cc1 | 5.1 | 23.6 | 22.6 | 50.4* | 10.4 | -5.7 | 34.2
O=C(Cc1ccc(NC(=O)C2CCCN(C(=O)CCc3ccccc3)C2)cc1)Nc1cccc(C(=O)N2CCCC2)c1 (centres undefined) | · | · | · | · | · | -1.1 | ·
Cc1ccc2c(c1)CCCN2CC(=O)N(C)c1c(N)n(Cc2ccccc2)c(=O)[nH]c1=O | 1.8 | · | · | 18.8 | · | -3.6 | ·
CN1CCN(C(=O)C2=C[C@@H](c3ccc(C(F)(F)F)cc3)C[C@@H](OCc3ccc(CO)cc3)O2)CC1 | -8.7 | -4.8 | -0.2 | 59.3* | -22.9 | -0.4 | 58.8*
Nc1ccc(N2CCN(C(=O)c3ccco3)CC2)cc1 | 13.4 | -6.3 | 22.2 | 62.8* | 7.5 | -1.2 | 43.5*
O=S(=O)(Nc1cc(S(=O)(=O)N2CCCC2)ccc1O)c1ccc(Cl)s1 | · | · | · | · | · | -5.6 | ·
O=C(CN1CCN(C(=O)CN2C(=O)NC3(CCCC3)C2=O)CC1)Nc1cccc(F)c1 | -2.0 | · | · | 7.6 | · | 0.3 | ·
CCC(=O)N1CCN(c2ccc(NC(=O)COc3ccc(C)cc3C)cc2)CC1 | 5.2 | · | -4.0 | 41.8 | 22.0 | -0.9 | ·
C#CCOCCOCCOCCNc1nc(N2CCN(C(=O)[C@H]([C@@H](C)CC)n3cc([C@@H](N)Cc4ccc(O)cc4)nn3)CC2)nc(N2CCN(C(=O)[C@H](Cc3cc4ccccc4[nH]3)n3cc([C@@H](N)C(C)CC)nn3)CC2)n1 (some centres undefined) | 8.7 | -11.1 | 15.6 | 53.4* | -15.7 | · | 48.1*
SMILES | Beta apoptosis | CHOP inhibitor | T cruzi inh | PREPL inhibitor | CSC inhib | GRIN3A LBD mod | PREPL inh cf
COc1cccc(/C=N/n2c(N)c(S(=O)(=O)c3cccs3)c3nc4ccccc4nc32)c1OC | 28.1 | -75.9 | 35.3 | -6.1 | 5.2 | 0.2 | ·
COc1ccc(/C=C(\C#N)C(=O)C(C)(C)n2cncn2)cc1 | 3.1 | 9.1 | -8.2 | 1.8 | -8.6 | 1.0 | ·
Cc1cccc(NC(=O)C(Cc2ccccc2)c2nn[nH]n2)c1C (centres undefined) | -0.3 | · | -12.6 | 10.2 | 7.0 | -1.1 | ·
OCCNCC(O)CN1c2ccccc2Sc2ccccc21 (centres undefined) | -2.9 | · | -20.1 | · | -14.0 | 2.9 | ·
Cc1ccccc1Cn1ccc(NC(=O)CCSc2nc(-c3ccco3)cc(C(F)(F)F)n2)n1 | -4.5 | 54.1 | -1.3 | -4.2 | 1.0 | -24.5 | ·
COc1cc(/C=C2/C(=O)NN(c3cccc(C)c3)C2=O)ccc1OC(=O)c1ccco1 | · | 16.5 | 1.6 | 56.2* | -17.3 | -8.4 | 37.7
COc1cccc2cc(C(=O)C3=C(O)C(=O)N(CCN4CCOCC4)C3c3ccc(C(C)(C)C)cc3)oc12 (centres undefined) | -4.4 | · | -1.0 | 52.9* | -6.3 | -1.3 | 56.4*
OCC1CCCCN1CCNCc1cn[nH]c1-c1cccc2ccccc12 (centres undefined) | 2.2 | 8.2 | -7.4 | 43.8* | -7.2 | -0.9 | 42.7
CCCCN1C(=N)N([C@@H](CCC)CN2CCC[C@H]2CN2C(N)=NC[C@@H]2Cc2ccccc2)C[C@H]1[C@H](C)CC | -5.7 | · | · | 44.7* | 9.7 | -2.1 | 47.4*
COc1ccc(C(=O)N2CCN(S(=O)(=O)c3ccc4c(c3)OCCO4)CC2)cc1OC | -7.0 | · | · | 10.9 | · | -2.9 | ·
CN(C)CCNC(=O)Cn1c(=O)c2cccn2c2ccc(F)cc21 | 12.2 | · | -5.0 | · | -7.0 | 2.1 | ·
CCC(COC)NCc1cn(-c2ccc(OC)cc2)nc1-c1cccc(F)c1 (centres undefined) | 1.1 | 46.3 | 13.3 | -6.3 | -3.8 | 0.4 | ·

Bioassay records as filed in PubChem BioAssay.
